According to the RNAGym collection of RNA variant scans (doi:10.1038/s41586-018-0170-7):

B1: tRNA (parent)
chain: GUUCCGUUGGCGUAAUGGUAACGCGUCUCCCUCCUAAGGAGAAGACUGCGGGUUCGAGUCCCGUACGGAACG

Variants of: B1
Assay: yeast fitness, log relative to wild type (ln ratio); higher = fitter; tRNA-Arg(CCU), competitive growth, 37 C, 1 M NaCl
How it was run: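 Variants were counted by 125 bp paired-end Illumina sequencing after pools of a combinatorial tRNA-Arg(CCU) library, held on a HIS3 centromeric plasmid in BY4742 lacking the chromosomal gene, grew ~6.5 generations (~26.5 h) in SC-HIS 1M NaCl at 37 °C. Each genotype's fitness is the natural log of its generations relative to the wild type's. Generations were OD-scaled log2 output/input frequencies, inverse-variance weighted over replicates.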

Row | Variant | yeast fitness (ln)
1 | GGUCCGUUGGCGUAAUGGUAACGCGUCUCCCUCCUAAGGAGAAGAUUGCGGGUUCGAGUCCCGUAUGGGAUG [U2G C46U C66U A69G C71U] | -0.209
2 | GGUCCGUUGGCGUAAUGGUAACGCGUUUCCCUCCUAAGGAGAAGACUGCGGGUUCGAGUCCCGUAAGGGAUG [U2G C27U C66A A69G C71U] | -0.197
3 | GGUCCGUUGGCGUAAUGGUAACGCGUCUCCCUCCUAAGGAGAAGAUUGCGGGUUCGAGUCCCGUACGGGGUG [U2G C46U A69G A70G C71U] | -0.184
4 | GGUCCGUUGGCGUAAUGGUAACGCGUCUCCCUCCUAAGGAGAAGAUUGCGGGUUCGAGUCCCGUACGGAGCG [U2G C46U A70G] | -0.0123
5 | GGUCCGUUGGCGUAAUGGUAACGCGUCUCCCUCCUAAGGAGAAGAUUGCGGGUUCGAGUCCCGUACGGAUCG [U2G C46U A70U] | -0.00122
6 | GGUCCGUUGGCGUAAUGGUAACGCGUCUCCCUCCUAAGGAGAAGAUUGCGGGUUCGAGUCCCGUACGGAACG [U2G C46U] | -0.0208
7 | GGUCCGUUGGCGUAAUGGUAACGCGUCUCCCUCCUAAGGAGAAGAUUGCGGGUUCGAGUCCCGUAUGGAUCG [U2G C46U C66U A70U] | -0.00424
8 | GGUCCGUUGGCGUAAUGGUAACGCGUCUCCCUCCUAAGGAGAAGAUUGCGGGUUCGAGUCCCGUAUGGAGCG [U2G C46U C66U A70G] | -0.11
9 | GGUCCGUUGGCGUAAUGGUAACGCGUCUCCCUCCUAAGGAGAAGAUUGCGGGUUCGAGUCCCGUAAGGGAUG [U2G C46U C66A A69G C71U] | -0.191
10 | GGUCCGUUGGCGUAAUGGUAACGCGUCUCCCUCCUAAGGAGAAGAUUGCGGGUUCGAGUCCCGUAAGGAUCG [U2G C46U C66A A70U] | -0.0904
11 | GGUCCGUUGGCGUAAUGGUAACGCGUCUCCCUCCUAAGGAGAAGAUUGCGGGUUCGAGUCCCGUAAGGAGCG [U2G C46U C66A A70G] | -0.0687
12 | GGUCCGUUGGCGUAAUGGUAACGCGUUUCCCUCCUAAGGAGAAGACUGCGGGUUCGAGUCCCGUAAGGAGUG [U2G C27U C66A A70G C71U] | -0.201
13 | GGUCCGUUGGCGUAAUGGUAACGCGUUUCCCUCCUAAGGAGAAGACUGCGGGUUCGAGUCCCGUAUGGAGCG [U2G C27U C66U A70G] | -0.147
14 | GGUCCGUUGGCGUAAUGGUAACGCGUUUCCCUCCUAAGGAGAAGACUGCGGGUUCGAGUCCCGUAUGGAUCG [U2G C27U C66U A70U] | -0.0967
15 | GGUCCGUUGGCGUAAUGGUAACGCGUUUCCCUCCUAAGGAGAAGACUGCGGGUUCGAGUCCCGUAUGGGUUG [U2G C27U C66U A69G A70U C71U] | -0.433
16 | GGUCCGUUGGCGUAAUGGUAACGCGUCUCCCUCCUAAGGAGAAGAUUGCGGGUUCGAGUCCCGUAUGGGUUG [U2G C46U C66U A69G A70U C71U] | -0.349
17 | GGUCCGUUGGCGUAAUGGUAACGCGUUUCCCUCCUAAGGAGAAGACUGCGGGUUCGAGUCCCGUAAGGGUCG [U2G C27U C66A A69G A70U] | -0.155
18 | GGUCCGUUGGCGUAAUGGUAACGCGUUUCCCUCCUAAGGAGAAGACUGCGGGUUCGAGUCCCGUAAGGGGCG [U2G C27U C66A A69G A70G] | -0.15
19 | GGUCCGUUGGCGUAAUGGUAACGCGUCUCCCUCCUAAGGAGAAGAUUGCGGGUUCGAGUCCCGUAUGGAUUG [U2G C46U C66U A70U C71U] | -0.28

Row | Variant | yeast fitness (ln)
20 | GGUCCGUUGGCGUAAUGGUAACGCGUUUCCCUCCUAAGGAGAAGACUGCGGGUUCGAGUCCCGUAAGGGGUG [U2G C27U C66A A69G A70G C71U] | -0.247
21 | GGUCCGUUGGCGUAAUGGUAACGCGUCUCCCUCCUAAGGAGAAGACUGCGGGUUCGAGUCCCGUAAGGGAUG [U2G C66A A69G C71U] | -0.145
22 | GGUCCGUUGGCGUAAUGGUAACGCGUCUCCCUCCUAAGGAGAAGAUUGCGGGUUCGAGUCCCGUACGGAAUG [U2G C46U C71U] | -0.0759
23 | GGUCCGUUGGCGUAAUGGUAACGCGUCUCCCUCCUAAGGAGAAGACUGCGGGUUCGAGUCCCGUAAGGGGCG [U2G C66A A69G A70G] | -0.148
24 | GGUCCGUUGGCGUAAUGGUAACGCGUCUCCCUCCUAAGGAGAAGACUGCGGGUUCGAGUCCCGUAAGGGUCG [U2G C66A A69G A70U] | -0.131
25 | GGUCCGUUGGCGUAAUGGUAACGCGUUUCCCUCCUAAGGAGAAGACUGCGGGUUCGAGUCCCGUAUGGAUUG [U2G C27U C66U A70U C71U] | -0.281
26 | GGUCCGUUGGCGUAAUGGUAACGCGUCUCCCUCCUAAGGAGAAGAUUGCGGGUUCGAGUCCCGUAUGGAAUG [U2G C46U C66U C71U] | -0.115
27 | GGUCCGUUGGCGUAAUGGUAACGCGUCUCCCUCCUAAGGAGAAGACUGCGGGUUCGAGUCCCGUAAGGAGUG [U2G C66A A70G C71U] | -0.168
28 | GGUCCGUUGGCGUAAUGGUAACGCGUCUCCCUCCUAAGGAGAAGAUUGCGGGUUCGAGUCCCGUAAGGAGUG [U2G C46U C66A A70G C71U] | -0.116
29 | GGUCCGUUGGCGUAAUGGUAACGCGUUUCCCUCCUAAGGAGAAGACUGCGGGUUCGAGUCCCGUAUGGGACG [U2G C27U C66U A69G] | -0.231
30 | GGUCCGUUGGCGUAAUGGUAACGCGUCUCCCUCCUAAGGAGAAGAUUGCGGGUUCGAGUCCCGUAUGGAGUG [U2G C46U C66U A70G C71U] | -0.115
31 | GGUCCGUUGGCGUAAUGGUAACGCGUCUCCCUCCUAAGGAGAAGAUUGCGGGUUCGAGUCCCGUAAGGAAUG [U2G C46U C66A C71U] | -0.0426
32 | GGUCCGUUGGCGUAAUGGUAACGCGUUUCCCUCCUAAGGAGAAGACUGCGGGUUCGAGUCCCGUAAGGAUCG [U2G C27U C66A A70U] | -0.0765
33 | GGUCCGUUGGCGUAAUGGUAACGCGUUUCCCUCCUAAGGAGAAGACUGCGGGUUCGAGUCCCGUAAGGAGCG [U2G C27U C66A A70G] | -0.128
34 | GGUCCGUUGGCGUAAUGGUAACGCGUCUCCCUCCUAAGGAGAAGAUUGCGGGUUCGAGUCCCGUACGGGACG [U2G C46U A69G] | -0.208
35 | GGUCCGUUGGCGUAAUGGUAACGCGUCUCCCUCCUAAGGAGAAGAUUGCGGGUUCGAGUCCCGUACGGGUCG [U2G C46U A69G A70U] | 0.00211
36 | GGUCCGUUGGCGUAAUGGUAACGCGUCUCCCUCCUAAGGAGAAGAUUGCGGGUUCGAGUCCCGUACGGGGCG [U2G C46U A69G A70G] | -0.131
37 | GGUCCGUUGGCGUAAUGGUAACGCGUUUCCCUCCUAAGGAGAAGACUGCGGGUUCGAGUCCCGUAUGGAGUG [U2G C27U C66U A70G C71U] | -0.21
